From ChEMBL document CHEMBL5338764, “Prodrug Strategies for the Development of β-l-5-((E)-2-Bromovinyl)-1-((2S,4S)-2-(hydroxymethyl)-1,3-(dioxolane-4-yl))uracil (l-BHDU) against Varicella Zoster Virus (VZV)” (J Med Chem, 2023)
Values belong to the molecule of their own block, whether it stands above or below them.

Experiments:
[1] = Selectivity index, ratio of CC50 for human ARPE-19 cells to EC50 for VZV infected human ARPE-19 cells; assay type: toxicity; conditions: VZV infected ARPE-19 cells, read-out: Selectivity Index
[2] = Cytotoxicity against HFF cells assessed as reduction in cell viability; assay type: toxicity, cell-based; conditions: human
[3] = Prodrug conversion in BALB/c mouse assessed as AUC of L-BHDU at 22.5 mg/kg, po via gavage measured upto 120 mins by LC-MS/MS analysis; assay type: ADME, organism-based; parameters: time < 120 min, dose 22.5 mg/kg, route po; conditions: in vivo, 2 h
Outline: (§1)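 BALB/c mice of both sexes (N = 15 per sex per group) received a single oral gavage dose: 11.4 mg/kg L-BHDU or an equimolar 22.5 mg/kg of the POM prodrug, in Cremophor–DMSO–saline (1:1:8). Three mice per group were bled by cardiac puncture under isoflurane at 20, 40, 60 and 120 min into heparin. Plasma (AZT internal standard, 20 ng/mL) was methanol-precipitated and L-BHDU quantified by LC-MS/MS (negative ESI).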

Human alphaherpesvirus 3 [4] = test: Antiviral activity against VZV expressing ORF57-TS mutant infected human ARPE-19 cells assessed as reduction in viral replication treated for 72 hrs by bioluminescence imaging analysis; assay type: functional, organism-based; conditions: Human alphaherpesvirus 3, ARPE-19, 72 h
[5] = Prodrug conversion in BALB/c mouse assessed as concentration of L-BHDU formation at 22.5 mg/kg, po via gavage measured after 120 mins by LC-MS/MS analysis; assay type: ADME, organism-based; conditions: in vivo, 2 h; outline: as §1
[6] = Prodrug conversion in BALB/c mouse assessed as Tmax of L-BHDU at 22.5 mg/kg, po via gavage measured upto 120 mins by LC-MS/MS analysis; assay type: ADME, organism-based; conditions: in vivo, 2 h; outline: as §1
[7] = Prodrug conversion in BALB/c mouse assessed as concentration of L-BHDU formation at 22.5 mg/kg, po via gavage measured after 40 mins by LC-MS/MS analysis; assay type: ADME, organism-based; conditions: in vivo; outline: as §1
[8] = Prodrug conversion in BALB/c mouse assessed as concentration of L-BHDU formation at 22.5 mg/kg, po via gavage measured after 20 mins by LC-MS/MS analysis; assay type: ADME, organism-based; conditions: in vivo; outline: as §1
[9] = Stability in mouse liver homogenate assessed as compound remaining at 0.3 ug/ml measured after 4 mins by LC-MS/MS analysis; assay type: ADME, tissue-based; conditions: tissue homogenate, dose 0.3 µg/ml
Outline: (§2)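 Liver homogenate from untreated BALB/c mice was spiked with prodrug at 0.3 μg/mL, with azidothymidine internal standard at 20 ng/mL final, and incubated at 37 °C. Reactions were stopped with 2 volumes of methanol at 0, 2, 4, 10, 30 and 60 min. Supernatants were dried and reconstituted in 50% methanol. Prodrug, L-BHDU and L-BHDU-MP were quantified by LC-MS/MS against calibration curves.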

[10] = Prodrug conversion in BALB/c mouse assessed as concentration of L-BHDU formation at 22.5 mg/kg, po via gavage measured after 60 mins by LC-MS/MS analysis; assay type: ADME, organism-based; conditions: in vivo, 1 h; outline: as §1
[11] = Stability in mouse liver homogenate assessed as compound remaining at 0.3 ug/ml measured after 10 mins by LC-MS/MS analysis; assay type: ADME, tissue-based; conditions: tissue homogenate, dose 0.3 µg/ml; outline: as §2
[12] = Prodrug conversion in mouse liver homogenate assessed as concentration of L-BHDU formation at 0.3 ug/ml measured immediately by LC-MS/MS analysis; assay type: ADME, tissue-based; conditions: dose 0.3 µg/ml; outline: as §2
[13] = Prodrug conversion in BALB/c mouse assessed as concentration of L-BHDU formation at 22.5 mg/kg, po via gavage measured immediately by LC-MS/MS analysis; assay type: ADME, organism-based; conditions: in vivo
[14] = Stability in mouse liver homogenate assessed as compound remaining at 0.3 ug/ml measured immediately by LC-MS/MS analysis; assay type: ADME, tissue-based; conditions: tissue homogenate, dose 0.3 µg/ml; outline: as §2
[15] = Prodrug conversion in mouse liver homogenate assessed as concentration of L-BHDU formation at 0.3 ug/ml measured after 10 mins by LC-MS/MS analysis; assay type: ADME, tissue-based; conditions: dose 0.3 µg/ml; outline: as §2
[16] = Stability of compound in gastric juice; assay type: ADME; conditions: simulated gi fluid
[17] = Prodrug conversion in mouse liver homogenate assessed as concentration of L-BHDU formation at 0.3 ug/ml measured after 60 mins by LC-MS/MS analysis; assay type: ADME, tissue-based; conditions: in vitro, 1 h; outline: as §2
[18] = Prodrug conversion in mouse liver homogenate assessed as concentration of L-BHDU formation at 0.3 ug/ml measured after 2 mins by LC-MS/MS analysis; assay type: ADME, tissue-based; conditions: dose 0.3 µg/ml; outline: as §2
[19] = Prodrug conversion in mouse liver homogenate assessed as concentration of L-BHDU formation at 0.3 ug/ml measured after 30 mins by LC-MS/MS analysis; assay type: ADME, tissue-based; conditions: 0.5 h, dose 0.3 µg/ml; outline: as §2
[20] = Stability in mouse liver homogenate assessed as compound remaining at 0.3 ug/ml measured after 30 mins by LC-MS/MS analysis; assay type: ADME, tissue-based; conditions: tissue homogenate, 0.5 h, dose 0.3 µg/ml; outline: as §2
[21] = Prodrug conversion in BALB/c mouse assessed as Cmax of L-BHDU at 22.5 mg/kg, po via gavage measured upto 120 mins by LC-MS/MS analysis; assay type: ADME, organism-based; parameters: dose 22.5 mg/kg, time < 120 min, route po; conditions: in vivo, 2 h; outline: as §1
[22] = Stability of compound in intestinal juice; assay type: ADME; conditions: simulated gi fluid
[23] = Stability in mouse liver homogenate assessed as compound remaining at 0.3 ug/ml measured after 2 mins by LC-MS/MS analysis; assay type: ADME, tissue-based; conditions: tissue homogenate, dose 0.3 µg/ml; outline: as §2
[24] = Prodrug conversion in mouse liver homogenate assessed as concentration of L-BHDU formation at 0.3 ug/ml measured after 4 mins by LC-MS/MS analysis; assay type: ADME, tissue-based; conditions: dose 0.3 µg/ml; outline: as §2
Human alphaherpesvirus 3 [25] = test: Antiviral activity against VZV infected human ARPE-19 cells assessed as reduction in viral replication treated for 72 hrs by bioluminescence imaging analysis; assay type: functional, organism-based; conditions: Human alphaherpesvirus 3, ARPE-19, 72 h
[26] = Cytotoxicity against human ARPE-19 cells assessed as reduction in cell viability treated for 72 hrs by neutral red assay; assay type: toxicity, cell-based
Outline: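 ARPE-19 cells (DMEM, 10% heat-inactivated FBS, penicillin-streptomycin, amphotericin B; used within 30 passages) seeded 3 d, then exposed 72 h to a concentration range, higher than in antiviral runs, under the same conditions. Viability read by neutral red dye uptake; staurosporine as cell-death control. […] DMSO stocks diluted in DMSO and/or medium.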

Human alphaherpesvirus 3 [27] = test: Antiviral activity against VZV expressing ORF57-TKTS mutant infected human ARPE-19 cells assessed as reduction in viral replication treated for 72 hrs by bioluminescence imaging analysis; assay type: functional, organism-based; conditions: Human alphaherpesvirus 3, ARPE-19, 72 h
Human alphaherpesvirus 3 [28] = test: Antiviral activity against VZV expressing ORF57-Luc infected human ARPE-19 cells assessed as reduction in viral replication treated for 72 hrs by bioluminescence imaging analysis; assay type: functional, organism-based; conditions: Human alphaherpesvirus 3, ARPE-19, 72 h
Human alphaherpesvirus 3 [29] = test: Antiviral activity against VZV expressing ORF57-TK mutant infected human ARPE-19 cells assessed as reduction in viral replication treated for 72 hrs by bioluminescence imaging analysis; assay type: functional, organism-based; conditions: Human alphaherpesvirus 3, ARPE-19, 72 h
[30] = Drug concentration in BALB/c mouse plasma at 11.4 mg/kg, po via gavage measured after 60 mins by LC-MS/MS analysis; assay type: ADME, organism-based; outline: as §1
Human alphaherpesvirus 3 [31] = test: Antiviral activity against VZV infected HFF cells assessed as reduction in viral replication; assay type: functional, organism-based; conditions: Human alphaherpesvirus 3, HFF
[32] = Drug concentration in BALB/c mouse plasma at 11.4 mg/kg, po via gavage measured after 40 mins by LC-MS/MS analysis; assay type: ADME, organism-based; outline: as §1
[33] = Selectivity index, ratio of CC50 for HFF cells to EC50 for VZV infected HFF cells; assay type: toxicity; conditions: human, read-out: Selectivity Index
HFF = test: Cytotoxicity against HFF cells assessed as cell growth inhibition upto 200 uM; assay type: toxicity, cell-based; conditions: human
[34] = Drug concentration in BALB/c mouse plasma at 11.4 mg/kg, po via gavage measured after 20 mins by LC-MS/MS analysis; assay type: ADME, organism-based; outline: as §1

Structure (SMILES): NC(=O)CC[C@H](N)C(=O)OC[C@H]1OC[C@@H](n2cc(/C=C/Br)c(=O)[nH]c2=O)O1
selectivity ratio [1]: > 794

Structure (SMILES): O=C(OC[C@H]1OC[C@@H](n2cc(/C=C/Br)c(=O)[nH]c2=O)O1)[C@@H]1CCCN1
selectivity ratio [1]: > 1930

Structure (SMILES): CC(C)[C@@H](N)C(=O)OC[C@H]1OC[C@@H](n2cc(/C=C/Br)c(=O)[nH]c2=O)O1
selectivity ratio [1]: > 3320
CC50 [2]: > 200000 nM

Structure (SMILES): CC[C@H](C)[C@H](N)C(=O)OC[C@H]1OC[C@@H](n2cc(/C=C/Br)c(=O)[nH]c2=O)O1
selectivity ratio [1]: > 1520

Structure (SMILES): CC(C)(C)C(=O)OCOP(=O)(OCOC(=O)C(C)(C)C)OC[C@H]1OC[C@@H](n2cc(/C=C/Br)c(=O)[nH]c2=O)O1
AUC [3]: 1680 µg·min/mL
EC50 (Human alphaherpesvirus 3 [4]): 1 nM
selectivity ratio [1]: > 2810
Drug metabolism [5]: 10.608 µg/mL
Tmax [6]: 40 min
Drug metabolism [7]: 14.044 µg/mL
Drug metabolism [8]: 8.69 µg/mL
Stability [9]: 4.569 µg/mL
Drug metabolism [10]: 13.543 µg/mL
Stability [11]: 4.488 µg/mL
Drug metabolism [12]: 0.016 µg/mL
Drug metabolism [13]: 0 µg/mL
Stability [14]: 0.599 µg/mL
Drug metabolism [15]: 0.359 µg/mL
Stability [16]: Stable
Drug metabolism [17]: 1.961 µg/mL
Drug metabolism [18]: 0.055 µg/mL
Drug metabolism [19]: 1.385 µg/mL
Stability [20]: 3.777 µg/mL
Cmax [21]: 10600 ng/mL
Stability [22]: Stable
Stability [23]: 3.094 µg/mL
Drug metabolism [24]: 0.142 µg/mL

Structure (SMILES): CCCCCCCCCCCCCCCCCCOCCOP(=O)(OC[C@H]1OC[C@@H](n2cc(/C=C/Br)c(=O)[nH]c2=O)O1)Oc1ccccc1 (stereo not given in full)
EC50 (Human alphaherpesvirus 3 [25]): 100 nM
CC50 at 72 h [26]: 33900 nM
EC50 (Human alphaherpesvirus 3 [27]): > 2000 nM
EC50 (Human alphaherpesvirus 3 [28]): 820 nM
EC50 (Human alphaherpesvirus 3 [4]): 1 nM
selectivity ratio [1]: 339
EC50 (Human alphaherpesvirus 3 [29]): > 2000 nM

Structure (SMILES): CCCCCCCCCCCCCCCCOCCCOP(=O)(OC[C@H]1OC[C@@H](n2cc(/C=C/Br)c(=O)[nH]c2=O)O1)Oc1ccccc1 (stereo not given in full)
EC50 (Human alphaherpesvirus 3 [25]): 526 nM
CC50 at 72 h [26]: 18500 nM
selectivity ratio [1]: 35

Structure (SMILES): CC(C)(N)C(=O)OC[C@H]1OC[C@@H](n2cc(/C=C/Br)c(=O)[nH]c2=O)O1
selectivity ratio [1]: > 2600

Structure (SMILES): N[C@@H](Cc1c[nH]c2ccccc12)C(=O)OC[C@H]1OC[C@@H](n2cc(/C=C/Br)c(=O)[nH]c2=O)O1
selectivity ratio [1]: > 1550

Structure (SMILES): NCC(=O)OC[C@H]1OC[C@@H](n2cc(/C=C/Br)c(=O)[nH]c2=O)O1
selectivity ratio [1]: > 2130

Structure (SMILES): N[C@@H](Cc1ccc(O)cc1)C(=O)OC[C@H]1OC[C@@H](n2cc(/C=C/Br)c(=O)[nH]c2=O)O1
selectivity ratio [1]: > 826

Structure (SMILES): CC(C)C(=O)OCOP(=O)(OCOC(=O)C(C)C)OC[C@H]1OC[C@@H](n2cc(/C=C/Br)c(=O)[nH]c2=O)O1
EC50 (Human alphaherpesvirus 3 [25]): 34 nM
CC50 at 72 h [26]: > 100000 nM
EC50 (Human alphaherpesvirus 3 [27]): > 2000 nM
EC50 (Human alphaherpesvirus 3 [28]): 40 nM
EC50 (Human alphaherpesvirus 3 [4]): 8 nM
selectivity ratio [1]: > 2920
EC50 (Human alphaherpesvirus 3 [29]): > 2000 nM

Structure (SMILES): CC(C)[C@H](N)C(=O)OC[C@H]1OC[C@@H](n2cc(/C=C/Br)c(=O)[nH]c2=O)O1
selectivity ratio [1]: > 709

concentration at 1 h [30]: 6180 ng/mL
EC50 (Human alphaherpesvirus 3 [31]): 250 nM
concentration at 40 min [32]: 4500 ng/mL
concentration at 20 min [34]: 5620 ng/mL
Structure (SMILES): O=c1[nH]c(=O)n([C@@H]2CO[C@H](CO)O2)cc1/C=C/Br
selectivity ratio [1]: > 3880
selectivity ratio [33]: > 909
Activity (HFF): Non-Toxic

Structure (SMILES): N[C@H](Cc1ccccc1)C(=O)OC[C@H]1OC[C@@H](n2cc(/C=C/Br)c(=O)[nH]c2=O)O1
selectivity ratio [1]: > 3480

Structure (SMILES): C[C@@H](N)C(=O)OC[C@H]1OC[C@@H](n2cc(/C=C/Br)c(=O)[nH]c2=O)O1
selectivity ratio [1]: > 2960

Structure (SMILES): CC(C)C[C@H](N)C(=O)OC[C@H]1OC[C@@H](n2cc(/C=C/Br)c(=O)[nH]c2=O)O1
selectivity ratio [1]: > 2420
